# Measurements of several laboratories.
# Compare with care: the assays were run in different laboratories.
# Read-out: metabolic stability
# Species: human
# Matrix: liver microsomes
Compound,conditions,microsomal CLint [µL/min/mg]
COc1cc2[nH]c(C)c(-c3c(C)noc3C)c(=O)c2cc1Cl,1 µM,< 7
c1ccc(-c2nc(N3CCCC(c4ccccn4)C3)c3ccccc3n2)nc1 (stereo not shown),,113
Fc1ccc(N(CC2CC2)c2c(-c3ccccn3)nc3ccccn23)cc1,"3 µM, pH 7.4",110
Cc1cc(Nc2ccc(S(F)(F)(F)(F)F)cc2)n2ccnc2n1,,7.1
COc1cc2[nH]c(C)c(-c3ccc(F)cc3)c(=O)c2cc1Cl,1 µM,31
C[C@H](N)c1cc(Cl)ccc1Cn1c(=S)[nH]c(=O)c2[nH]ccc21,,< 3
O=S(=O)(c1ccc(-c2ccc3nccc(Nc4ccc5[nH]nnc5c4)c3c2)cc1)N1CCOCC1,,52
COc1cc2[nH]c(C)c(-c3ccc(OC(F)(F)F)cc3)c(=O)c2cc1Cl,1 µM,< 7
COc1cc(OC)cc(-c2c(-c3ccccn3)nc3n2CCC3)c1,"3 µM, pH 7.4",53
CN(C)C(=N)N=C(N)N,,1.5
CS(=O)(=O)c1ccc(-c2cnc(N)c(-c3ccc(C(F)(F)F)nc3)c2)cc1,1 µM,< 11.6
COc1cc2[nH]c(C)c(-c3cc4ccccc4o3)c(=O)c2cc1Cl,1 µM,29
Cn1cc(-c2nc(N3CCC(c4ccccn4)C3)c3ccccc3n2)cn1 (stereo not shown),,118
Cc1cc(Nc2ccnc3ccc(-c4ccc(S(=O)(=O)N5CCOCC5)cc4)cc23)sn1,,115
COc1cc2[nH]c(C)c(-c3cccc(CO)c3)c(=O)c2cc1Cl,1 µM,< 7
Fc1ccc(Nc2c(Cn3cccn3)nc3ccccn23)cc1,"3 µM, pH 7.4",45
CCOC(=O)c1c(-c2cccc(Br)c2)[nH]c2cc(OC)c(F)cc2c1=O,"19.8 µM, pH 7.4",< 4
CC(C)(C)[Si](C)(C)OCCCN(c1ccc(F)cc1)c1c(-c2ccccn2)nc2ccccn12,"3 µM, pH 7.4",> 300
Fc1cccc(F)c1-c1nc(N2CCC(c3ccccn3)C2)c2ccccc2n1 (stereo not shown),,114
O=S(=O)(c1ccc(-c2ccc3nccc(Nc4cnccn4)c3c2)cc1)N1CCOCC1,,115
CC(C)CCN(c1ccc(F)cc1)c1c(-c2ccccn2)nc2ccccn12,"3 µM, pH 7.4",110
O=S(=O)(c1ccc(-c2ccc3nccc(Nc4ncc(Cl)cn4)c3c2)cc1)N1CCOCC1,,113
CCC(F)(F)c1nc2nc(C)cc(Nc3ccc(C(F)(F)F)cc3)n2n1,"1 µM, pH 7.4",< 6
O=C(N[C@H](Cc1ccccc1)C(=O)Nc1ccccc1N1CCOCC1)c1cccs1,"2 µM, 40 min, pH 7.4",1370
Cc1cc(Nc2ccc(C(F)(F)F)cc2)n2nc(C(C)(F)F)nc2n1,"1 µM, pH 7.4",< 6
CCn1ncc2c(N3CCC(c4ccccn4)C3)nc(-c3ccccn3)nc21 (stereo not shown),,< 1
Cc1nnc(Nc2ccnc3ccc(-c4ccc(S(=O)(=O)N5CCOCC5)cc4)cc23)nc1C,,114
Cc1cc(NC(=O)Nc2ccc3c(c2)OC(F)(F)O3)cc(C(F)(F)F)n1,,< 7
COc1cc2[nH]c(C)c(-c3ccc(O)cc3)c(=O)c2cc1Cl,1 µM,< 7
Fc1ccc(Nc2c(-c3ncccc3F)nc3ccccn23)cc1,"3 µM, pH 7.4",86
Fc1ccccc1-c1nc(N2CCC(c3ccccn3)C2)c2ccccc2n1 (stereo not shown),,186
C[C@@H](C(=O)NC1Cc2ccccc2C1)c1ccccc1,"1 µM, 1 h",105
CN(c1ccc(F)cc1)c1c(-c2ccc(F)cn2)nc2ccccn12,"3 µM, pH 7.4",220
COc1cc2[nH]c(C)c(-c3ccc(COc4ccccc4)cc3)c(=O)c2cc1Cl,1 µM,22
N#CC1CCN(c2nc(-c3ccccn3)nc3ccccc23)C1 (stereo not shown),,45
COc1ccc(Nc2ccnc3ccc(-c4ccc(S(=O)(=O)N5CCOCC5)cc4)cc23)cc1Cl,,102
FC(F)(F)c1ccccc1-c1nc(N2CCC(c3ccccn3)C2)c2ccccc2n1 (stereo not shown),,199
COc1cc2[nH]c(C)c(-c3ccoc3)c(=O)c2cc1Cl,1 µM,93
Cc1noc(C)c1Nc1ccnc2ccc(-c3ccc(S(=O)(=O)N4CCOCC4)cc3)cc12,,78.2
Cn1ccnc1CNc1nc(-c2ccccn2)nc2ccccc12,,24
C[C@H](C(=O)N[C@@H]1COc2ccccc2[C@H]1S(C)(=O)=O)c1ccc(F)cc1,1 µM,2
COc1ccc(CNc2c(CO)cnc3c(C4CC4)cc(C#N)cc23)cc1Cl,,80
O=S(=O)(c1ccc(-c2ccc3nccc(Nc4cccnc4)c3c2)cc1)N1CCOCC1,,86.3
CCOC(=O)c1c(-c2cccc(Cl)c2)[nH]c2cc(OC)c(F)cc2c1=O,"19.8 µM, pH 7.4",< 4
CCC(F)(F)c1nc2nc(C)cc(Nc3ccc(S(F)(F)(F)(F)F)cc3)n2n1,"1 µM, pH 7.4",< 6
COc1cccc(-c2nc3ccccn3c2Nc2ccc(F)cc2)n1,"3 µM, pH 7.4",137
